Experimental data of several laboratories.
Compare with care: the assays were run in different laboratories.
Target: Phosphatidylinositol 4,5-bisphosphate 3-kinase catalytic subunit beta isoform (PIK3CB, Homo sapiens, UniProt P42338)

| SMILES | assay | test system | setting | quantity | value |
| --- | --- | --- | --- | --- | --- |
| O=C(N1CCS(=O)(=O)CC1)N1C[C@H](c2ccc(OC(F)(F)F)cc2)C[C@H](c2nc(C3CC3)no2)C1 | cell-free assay, competition with immobilised ligand |  | 1 µM | remaining binding | 66% |
| Nc1ncnc2occ(-c3ccc(NC(=O)Nc4cc(C(F)(F)F)ccc4F)cc3)c12 | cell-free assay, inhibitor |  | 20 µM | remaining signal | 86% |
| COc1cccc2c(NCc3ccccc3)nc(-n3c(N)nc4ccccc43)nc12 | target engagement in cells, inhibitor, chemoproteomics |  | 20 mM | inhibition | 5.6% |
| COc1cc(-c2cc(-c3ccc(N4CCNCC4)cc3)cnc2C)cc(OC)c1OC | enzyme activity, inhibitor |  | 1 µM | inhibition | 6% |
| Cc1ccc(C(=O)Nc2ccc(CN3CCN(C)CC3)c(C(F)(F)F)c2)cc1C#Cc1cnc2cccnn12 | enzyme activity, inhibitor |  | 23.5 nM | remaining activity | 99% |
| CCCCNc1ncc2c(-c3ccc(F)cc3)nn(C[C@H]3CC[C@H](N)CC3)c2n1 | target engagement in cells, inhibitor, chemoproteomics |  | 20 mM | inhibition | 16.7% |
| CS(=O)(=O)Nc1cc(-c2ccc3ncnc(Nc4ccc(F)c(Cl)c4)c3c2)cnc1Cl | enzyme activity, inhibitor, FRET |  | 10 µM | inhibition | 90 to 100% |
| CNc1cc(Oc2cc(C(=O)Nc3cc(N4CCN(C)CC4)cc(C(F)(F)F)c3)ccc2C)ncn1 | target engagement in cells, inhibitor, chemoproteomics | Huh-7 | 1 µM | inhibition | -11.6% |
| CCOCCn1cc(C(=O)Nc2ccc(-n3nc(-c4cccnc4)cc3C(F)(F)F)cn2)ccc1=O | cell-free assay, competition with immobilised ligand |  | 1 µM | remaining binding | 82% |
